Measurements as given in ChEMBL document CHEMBL2034864, “Synthesis, characterization, antimicrobial activities and QSAR studies of some 10a-phenylbenzo[b]indeno[1,2-e][1,4]thiazin-11(10aH)-ones” (2012).
Values after ≈ are worked out from the molar mass of the structure shown. Active and inactive are the calls of the source. The calls are words filed in the database; no cut-off is given here.

Key:
Candida albicans = test: Antifungal activity against Candida albicans MTCC 183 after 72 hrs by serial dilution technique; format: functional
Summary of the method: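 Compounds were dissolved in DMSO as stock, diluted to 100 µg/mL in potato dextrose broth, then two-fold serially diluted from 100 to 1.56 µg/mL. Fungi were grown in Sabouraud dextrose broth at 28 °C: A. fumigatus for 2–3 weeks, C. albicans for 48 h. Spores were centrifuged, washed in sterile water and inoculated in triplicate, then incubated 72 h at 28 °C. MIC was assigned by CFU assay. Controls were fluconazole and DMSO.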

Pseudomonas aeruginosa = test: Antibacterial activity against Pseudomonas aeruginosa MTCC 7952 after 24 hrs by serial dilution technique; format: functional; settings: for MIC: Pseudomonas aeruginosa, MTCC 7952, 24 h
Summary of the method: (§1)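 Compounds were dissolved in DMSO as stock, diluted to 100 µg/mL in Luria broth, then two-fold serially diluted from 100 to 1.56 µg/mL. Bacteria were grown in Luria broth at 37 °C, centrifuged and washed three times with PBS. They were inoculated into each dilution in triplicate and incubated 24 h at 37 °C. Growth was read visually and spectrophotometrically. Controls were penicillin, streptomycin and DMSO. MIC is in µmol/mL.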

Staphylococcus aureus = test: Antibacterial activity against Staphylococcus aureus MTCC 7443 after 24 hrs by serial dilution technique; format: functional; settings: for MIC: Staphylococcus aureus, MTCC 7443, 24 h; summary of the method: as §1
Aspergillus fumigatus = test: Antifungal activity against Aspergillus fumigatus MTCC 2550 after 72 hrs by serial dilution technique
Bacillus subtilis = test: Antibacterial activity against Bacillus subtilis MTCC 441 after 24 hrs by serial dilution technique; format: functional; settings: for MIC: Bacillus subtilis, MTCC 441, 24 h; summary of the method: as §1
Escherichia coli = test: Antibacterial activity against Escherichia coli MTCC 42 after 24 hrs by serial dilution technique; format: functional; settings: for MIC: Escherichia coli, MTCC 42, 24 h; summary of the method: as §1
[1] = Candida albicans, MTCC 183, 72 h
[2] = Aspergillus fumigatus, MTCC 2550, 72 h

Row | Compound | -logMIC (Candida albicans) | MIC (Candida albicans; [1]) [µM] | -logMIC (Pseudomonas aeruginosa) | MIC (Pseudomonas aeruginosa) [µM] | -logMIC (Staphylococcus aureus) | MIC (Staphylococcus aureus) [µM] | -logMIC (Aspergillus fumigatus) | MIC (Aspergillus fumigatus; [2]) [µM] | -logMIC (Bacillus subtilis) | MIC (Bacillus subtilis) [µM] | -logMIC (Escherichia coli) | MIC (Escherichia coli) [µM] | MIC (Candida albicans) | MIC (Aspergillus fumigatus)
1 | O=C1c2ccccc2C2=Nc3ccc(Br)cc3SC12c1ccccc1 (stereo unspecified) | 1.51 | 30.8 (≈ 12.5 µg/mL) | 1.81 | 15.4 (≈ 6.26 µg/mL) | 0.91 | 123 (≈ 50.1 µg/mL) | 1.51 | 30.8 (≈ 12.5 µg/mL) | 1.21 | 61.7 (≈ 25.1 µg/mL) | 1.21 | 61.7 (≈ 25.1 µg/mL) | – | –
2 | OC(Cn1cncn1)(Cn1cncn1)c1ccc(F)cc1F [FLUCONAZOLE] | – | 10.1 (≈ 3.09 µg/mL) | – | – | – | – | – | 10.1 (≈ 3.09 µg/mL) | – | – | – | – | – | –
3 | Cc1ccc(C23Sc4ccccc4N=C2c2ccccc2C3=O)cc1 (stereo unspecified) | – | – | 1.14 | 73.2 (≈ 25 µg/mL) | 0.53 | 293 (≈ 100 µg/mL) | – | – | 1.14 | 73.2 (≈ 25 µg/mL) | – | – | inactive | inactive
4 | Cc1ccc2c(c1)SC1(c3ccc(Cl)cc3)C(=O)c3ccccc3C1=N2 (stereo unspecified) | 1.18 | 66.6 (≈ 25 µg/mL) | 1.18 | 66.6 (≈ 25 µg/mL) | – | – | 0.88 | 133 (≈ 50.1 µg/mL) | 1.18 | 66.5 (≈ 25 µg/mL) | 1.18 | 66.6 (≈ 25 µg/mL) | – | –
5 | COc1ccc(C23Sc4cc(Br)ccc4N=C2c2ccccc2C3=O)cc1 (stereo unspecified) | 1.84 | 14.3 (≈ 6.24 µg/mL) | 1.24 | 57.4 (≈ 25 µg/mL) | 2.15 | 7.1 (≈ 3.1 µg/mL) | 1.84 | 14.3 (≈ 6.24 µg/mL) | 2.15 | 7.1 (≈ 3.1 µg/mL) | 1.84 | 14.3 (≈ 6.24 µg/mL) | – | –
6 | COc1ccc2c(c1)SC1(c3ccccc3)C(=O)c3ccccc3C1=N2 (stereo unspecified) | – | – | 1.46 | 35 (≈ 12.5 µg/mL) | 0.85 | 140 (≈ 50 µg/mL) | – | – | 1.15 | 70 (≈ 25 µg/mL) | – | – | inactive | inactive
7 | O=C1c2ccccc2C2=Nc3ccc(Br)cc3SC12c1ccc(Cl)cc1 (stereo unspecified) | 1.55 | 28.4 (≈ 12.5 µg/mL) | 1.24 | 57 (≈ 25.1 µg/mL) | 2.15 | 7.1 (≈ 3.13 µg/mL) | 1.55 | 28.4 (≈ 12.5 µg/mL) | 1.55 | 28.4 (≈ 12.5 µg/mL) | 1.24 | 56.9 (≈ 25.1 µg/mL) | – | –
8 | O=C1c2ccccc2C2=Nc3ccccc3SC12c1ccc(Cl)cc1 (stereo unspecified) | – | – | – | – | 0.86 | 138 (≈ 50.1 µg/mL) | – | – | 1.46 | 34.6 (≈ 12.5 µg/mL) | 2.37 | 4.3 (≈ 1.56 µg/mL) | inactive | inactive
9 | Cc1ccc(C23Sc4cc(Br)ccc4N=C2c2ccccc2C3=O)cc1 (stereo unspecified) | 0.92 | 119 (≈ 50.1 µg/mL) | 1.23 | 59.4 (≈ 25 µg/mL) | 0.92 | 119 (≈ 50.1 µg/mL) | 0.92 | 119 (≈ 50.1 µg/mL) | 1.53 | 29.8 (≈ 12.5 µg/mL) | 1.23 | 59.4 (≈ 25 µg/mL) | – | –
10 | COc1ccc(C23Sc4cc(C)ccc4N=C2c2ccccc2C3=O)cc1 (stereo unspecified) | 1.47 | 33.6 (≈ 12.5 µg/mL) | 1.17 | 67.3 (≈ 25 µg/mL) | 1.17 | 67.3 (≈ 25 µg/mL) | 0.87 | 135 (≈ 50 µg/mL) | 1.47 | 33.6 (≈ 12.5 µg/mL) | 1.17 | 67.3 (≈ 25 µg/mL) | – | –
11 | CC1(C)S[C@@H]2[C@H](NC(=O)Cc3ccccc3)C(=O)N2[C@H]1C(=O)O [PENICILLIN G] | – | – | – | 18.7 (≈ 6.25 µg/mL) | – | 4.6 (≈ 1.54 µg/mL) | – | – | – | 4.6 (≈ 1.54 µg/mL) | – | 37.4 (≈ 12.5 µg/mL) | – | –
12 | COc1ccc2c(c1)SC1(c3ccc(C)cc3)C(=O)c3ccccc3C1=N2 (stereo unspecified) | 1.77 | 16.8 (≈ 6.24 µg/mL) | 1.47 | 33.6 (≈ 12.5 µg/mL) | 0.87 | 135 (≈ 50 µg/mL) | 1.17 | 67.3 (≈ 25 µg/mL) | 1.17 | 67.3 (≈ 25 µg/mL) | 2.38 | 4.2 (≈ 1.56 µg/mL) | – | –
13 | Cc1ccc(C23Sc4cc(C)ccc4N=C2c2ccccc2C3=O)cc1 (stereo unspecified) | 1.15 | 70.4 (≈ 25 µg/mL) | 1.15 | 70.4 (≈ 25 µg/mL) | – | – | 0.85 | 141 (≈ 50 µg/mL) | 0.85 | 141 (≈ 50 µg/mL) | 1.45 | 35.2 (≈ 12.5 µg/mL) | – | –
14 | Cc1ccc2c(c1)SC1(c3ccccc3)C(=O)c3ccccc3C1=N2 (stereo unspecified) | 1.44 | 36.6 (≈ 12.5 µg/mL) | 1.13 | 73.3 (≈ 25 µg/mL) | 2.35 | 4.5 (≈ 1.54 µg/mL) | 1.14 | 73.2 (≈ 25 µg/mL) | 0.83 | 146 (≈ 50 µg/mL) | – | – | – | –
15 | COc1ccc2c(c1)SC1(c3ccc(Cl)cc3)C(=O)c3ccccc3C1=N2 (stereo unspecified) | 1.5 | 31.9 (≈ 12.5 µg/mL) | 1.19 | 63.9 (≈ 25 µg/mL) | 1.8 | 15.9 (≈ 6.23 µg/mL) | 1.5 | 31.9 (≈ 12.5 µg/mL) | 1.5 | 31.9 (≈ 12.5 µg/mL) | 1.19 | 63.9 (≈ 25 µg/mL) | – | –
16 | COc1ccc(C23Sc4ccccc4N=C2c2ccccc2C3=O)cc1 (stereo unspecified) | – | – | – | – | 0.85 | 140 (≈ 50 µg/mL) | – | – | – | – | 1.15 | 70 (≈ 25 µg/mL) | inactive | inactive
17 | CN[C@@H]1[C@H](O[C@H]2[C@H](O[C@H]3[C@H](O)[C@@H](O)[C@H](N=C(N)N)[C@@H](O)[C@@H]3N=C(N)N)O[C@@H](C)[C@]2(O)C=O)O[C@@H](CO)[C@H](O)[C@H]1O [STREPTOMYCIN] | – | – | – | 2.6 (≈ 1.51 µg/mL) | – | 10.7 (≈ 6.22 µg/mL) | – | – | – | 10.7 (≈ 6.22 µg/mL) | – | 5.3 (≈ 3.08 µg/mL) | – | –
18 | COc1ccc(C23Sc4cc(OC)ccc4N=C2c2ccccc2C3=O)cc1 (stereo unspecified) | 1.19 | 64.5 (≈ 25 µg/mL) | – | – | 1.79 | 16.1 (≈ 6.24 µg/mL) | 1.19 | 64.5 (≈ 25 µg/mL) | 2.4 | 4 (≈ 1.55 µg/mL) | 1.79 | 16.1 (≈ 6.24 µg/mL) | – | –
19 | O=C1c2ccccc2C2=Nc3ccccc3SC12c1ccccc1 (stereo unspecified) | 1.12 | 76.4 (≈ 25 µg/mL) | 1.42 | 38.2 (≈ 12.5 µg/mL) | 0.82 | 153 (≈ 50 µg/mL) | 1.12 | 76.4 (≈ 25 µg/mL) | 1.12 | 76.4 (≈ 25 µg/mL) | 1.42 | 38.2 (≈ 12.5 µg/mL) | – | –
